The list is not random: actives were taken first. Their share in the collection is about 2.6%.
NR2E3 ag-1 – activates human NR2E3 receptor. CHO-S Gal4-NCOR/VP16-NR2E3 two-hybrid, luciferase. Q9Y5X4. inhibition of corepressor binding, % at 3.98 µM. 360,000 compounds, 0.35% hits;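 active = inhibition above the mean of all tested compounds plus 3 SD, cut at about 70% in these data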;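 note: 0% = DMSO with NR2E3 transfected cells and 100% = cells lacking NR2E3 construct; higher means lower luciferase signal from less NR2E3 corepressor binding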
Rev-erbA mod – Rev-erb alpha (human) modulation; P20393; Rev-erbα–FITC-DNA binding, fluorescence polarization, 90 min; activity, % at 10 µM; 370,000 compounds, 0.79% hits;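 active = activity above about 14%, limit read from the data; passing the limit was not always enough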;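 note: 0% = DMSO wells with 35 nM protein and 100% = DMSO wells with 750 nM protein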
Target sequence (P20393 whole entry, looked up): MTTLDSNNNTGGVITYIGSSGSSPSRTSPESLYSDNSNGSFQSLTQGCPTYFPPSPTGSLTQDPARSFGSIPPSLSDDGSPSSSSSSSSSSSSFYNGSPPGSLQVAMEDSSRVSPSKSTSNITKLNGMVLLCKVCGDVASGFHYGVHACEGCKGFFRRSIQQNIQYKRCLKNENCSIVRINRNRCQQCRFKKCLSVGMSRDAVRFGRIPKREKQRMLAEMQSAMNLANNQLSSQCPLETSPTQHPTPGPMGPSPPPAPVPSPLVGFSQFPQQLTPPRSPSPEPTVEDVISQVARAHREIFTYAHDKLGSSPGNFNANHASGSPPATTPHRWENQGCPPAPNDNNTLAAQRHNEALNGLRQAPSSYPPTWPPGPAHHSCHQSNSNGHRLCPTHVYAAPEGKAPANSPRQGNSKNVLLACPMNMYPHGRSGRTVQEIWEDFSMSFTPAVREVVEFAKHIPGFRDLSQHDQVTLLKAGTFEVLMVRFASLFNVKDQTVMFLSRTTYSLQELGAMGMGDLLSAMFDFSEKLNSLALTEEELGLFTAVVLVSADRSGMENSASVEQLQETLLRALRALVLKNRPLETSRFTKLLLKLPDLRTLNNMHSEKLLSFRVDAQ
NR2E3 ag-2 – NR2E3 (human) agonism | Q9Y5X4 | inhibition of corepressor binding, % at 4.78 µM | AID 2300 | 320,000 compounds, 0.12% hits | GST-NR2E3/biotin-RetCOR TR-FRET, 1536-well;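 active = percent inhibition above the cutoff of mean plus 3 SD of all tested compounds, set per screening campaign, cut at about 20% in these data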;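 note: 0% = DMSO wells and 100% = biotin wells as full block of FRET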
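Material – GST-tagged NR2E3 plus biotinylated RetCOR corepressor · Quantity – NR2E3 fusion 1.35 nM · Times – 5 h incubation at 4 °C · Medium – pH 7.5 Tris-based buffer · Technique – TR-FRET, Eu(K)-anti-GST donor, streptavidin-D2 acceptor, ex 340, em 617/671 nm · Benchmarks – high control biotin, low control 0.6% DMSO · Format – 1536-well plates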
PG9 Ab binder – PG9 antibody binding by small molecule; TR-FRET gp120-PG9 antibody binding; inhibition, % at 6.7 µM; 360,000 compounds, 0.43% hits; AID 624416; in the data active = inhibition above about 8.5%
rCAG RNA binder – binds r(CAG) RNA repeats | r(CAG) RNA repeat, TO-PRO-1 dye displacement fluorescence | inhibition, % at 3 µM | AID 651821 | 370,000 compounds, 1.3% hits;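 active = inhibition above the plate cutoff, the mean of all test compounds on that plate plus 3 SD, cut at about 35% in these data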;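 note: 0% = DMSO alone and 100% = 100 µM mitoxantrone as full dye displacement; higher means more dye released from RNA so lower well fluorescence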
NR2E3 ag conf – confirmation of human NR2E3 agonists; shares compounds with NR2E3 ag-1; CHO-S mammalian two-hybrid NR2E3-NCOR, luciferase luminescence; inhibition, % at 3.98 µM; 2,300 compounds, 51% hits;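 active = average inhibition above a cutoff equal to the mean inhibition of all tested compounds plus one SD, cut at about 70% in these data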;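 note: 0% = DMSO in NR2E3 cells and 100% = DMSO in cells lacking NR2E3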
VP16 counter – counter-screen for NR2E3 agonists: GAL4-VP16 reporter inhibitors; CHO-S GAL4-VP16 luciferase reporter, luminescence; shares compounds with NR2E3 ag-1; 2,300 compounds, 29% hits; inhibition, % at 3.98 µM;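 active = mean inhibition above a cutoff equal to the average over all tested compounds plus one standard deviation, cut at about 70% in these data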;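 note: luciferase from a UAS reporter driven by GAL4-VP16 transactivation; 0% = DMSO with VP16-transfected cells and 100% = DMSO with cells lacking VP16; higher means less reporter light so more repression of VP16 activity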
The depositor's hits bear a star.

CC(=O)N1CCc2cc(S(=O)(=O)NCc3ccc(C)cc3)ccc21 was read as NR2E3 ag-1 53.4, Rev-erbA mod 3.3, NR2E3 ag-2 0.5, PG9 Ab binder -0.6, rCAG RNA binder 0.4, NR2E3 ag conf 52.5 and VP16 counter 61.6.
COc1ccc(C(=O)c2c[nH]c(C(=O)NCc3ccco3)c2)cc1 was read as NR2E3 ag-1 -13.7, Rev-erbA mod -2.7, NR2E3 ag-2 -0.6, PG9 Ab binder -1.8 and rCAG RNA binder -0.6.
COC(=O)N[C@H]1CC=C[C@@H]1Cc1cccc(Oc2ccccc2)c1 was read as Rev-erbA mod -1.8, PG9 Ab binder -1.5 and rCAG RNA binder 1.5.
COc1cccc(NC(=O)N2CCc3nc(NCc4cccc(Oc5ccccc5)c4)ncc3C2)c1 was read as NR2E3 ag-1 36.9, Rev-erbA mod 3.9, PG9 Ab binder -0.1 and rCAG RNA binder 5.9.
Screening Clc1ccccc1-c1cnc2sc(NCc3ccc4c(c3)OCO4)nn12 returned NR2E3 ag-1 56.8, Rev-erbA mod 2.7, PG9 Ab binder 1.8, rCAG RNA binder 8.1, NR2E3 ag conf 36.9 and VP16 counter 42.2.
CC(C)C[C@@H](CN)NC(=O)c1nc[nH]c1C(=O)N[C@@H](CC(C)C)C(=O)CNC[C@H](C)NC(=O)c1nc[nH]c1C(=O)N[C@@H](CC(C)C)C(=O)O was read as NR2E3 ag-1 -22.3.
For Cc1c(CCC(=O)O)c(=O)oc2c(C)c3occ(-c4ccc(Cl)cc4)c3cc12 the results were NR2E3 ag-1 3.2, Rev-erbA mod -13.4, PG9 Ab binder -0.4 and rCAG RNA binder 25.6.
For Cn1nnnc1Sc1ncnc2scc(-c3ccccc3)c12 the results were NR2E3 ag-1 63.1, Rev-erbA mod 3.7, NR2E3 ag-2 -0.3, PG9 Ab binder -0.1, rCAG RNA binder 10.8, NR2E3 ag conf -17.9 and VP16 counter 9.6.
`CCc1[nH]nc(C(=O)NC2CCCc3c2cnn3-c2cc(C)cc(C)c2)c1C` (stereo not given) gave NR2E3 ag-1 61.4, Rev-erbA mod -3.2, NR2E3 ag-2 1.6, PG9 Ab binder 0.1, rCAG RNA binder -6.0, NR2E3 ag conf 54.3 and VP16 counter -7.5.
O=[N+]([O-])c1cc(Cl)c(O)c2ncccc12 was read as NR2E3 ag-1 102.9*, Rev-erbA mod 4.6, PG9 Ab binder 0.2, rCAG RNA binder 9.4, NR2E3 ag conf 99.0* and VP16 counter 71.2*.
For COc1ccc(NC(=O)c2sc3nc(N4CCOCC4)c4c(c3c2N)CC(C)(C)OC4)cc1 the results were NR2E3 ag-1 -15.8, Rev-erbA mod -5.6, NR2E3 ag-2 2.0, PG9 Ab binder -0.7 and rCAG RNA binder 5.7.
For COC(=O)c1c(NC(=O)c2ccoc2C)sc2c1CCC2 the results were NR2E3 ag-1 -45.6, Rev-erbA mod 3.2, NR2E3 ag-2 4.6, PG9 Ab binder 2.4 and rCAG RNA binder 8.6.
For CN(c1ccccc1)S(=O)(=O)c1cccc(NC(=O)CSc2nncs2)c1 the results were NR2E3 ag-1 69.9, Rev-erbA mod -3.0, NR2E3 ag-2 2.6, PG9 Ab binder 1.8, rCAG RNA binder 6.0, NR2E3 ag conf 65.7 and VP16 counter 76.0*.
Screening O=[N+]([O-])c1ccc(O)c2ncccc12 returned NR2E3 ag-1 102.8*, Rev-erbA mod 13.5, NR2E3 ag-2 -3.1, PG9 Ab binder -2.8, rCAG RNA binder 16.0, NR2E3 ag conf 81.3* and VP16 counter 40.7.
`COc1ccc2[nH]c3c(Cl)ncnc3c2c1` gave NR2E3 ag-1 23.1, Rev-erbA mod 6.3, NR2E3 ag-2 1.1, PG9 Ab binder -0.9 and rCAG RNA binder 1.1.
`O=C(O)CCC(=O)Nc1cccc(-c2nc3ccccc3o2)c1` gave NR2E3 ag-1 -26.1, Rev-erbA mod 1.7, PG9 Ab binder -0.5 and rCAG RNA binder 5.4.
For O=C(Nc1ccc(S(=O)(=O)N2CCCC2)cc1)c1ccc(CN2CCc3ccccc3C2)cc1 the results were NR2E3 ag-1 54.0, Rev-erbA mod -1.0, NR2E3 ag-2 0.9, PG9 Ab binder 0.1, rCAG RNA binder 5.0, NR2E3 ag conf 67.1 and VP16 counter 66.2.
Screening Cc1ccc(S(=O)(=O)n2ccc3c(OCCOCCNCc4ccc(F)cc4)cccc32)cc1 returned NR2E3 ag-1 63.0, Rev-erbA mod -0.4, NR2E3 ag-2 -1.5, PG9 Ab binder -0.5, rCAG RNA binder 5.2, NR2E3 ag conf 34.1 and VP16 counter 40.4.
Screening C=C(c1ccccc1OCc1cccc(Cl)c1)n1ccnc1 returned Rev-erbA mod -0.7.
Screening CN=c1scc(-c2cccs2)n1/N=C/c1ccccc1O returned NR2E3 ag-1 95.4*, Rev-erbA mod 5.5, NR2E3 ag-2 -1.6, PG9 Ab binder -1.1, rCAG RNA binder 5.2, NR2E3 ag conf 90.0* and VP16 counter 82.3*.
For CC(C)(C)C(=O)Nc1sc(-c2ccccc2)cc1C(=O)O the results were NR2E3 ag-1 -143.1, Rev-erbA mod 4.0, NR2E3 ag-2 3.2, PG9 Ab binder 1.6 and rCAG RNA binder 18.4.
`Nc1nc2ccccc2cc1C(=O)NCc1ccc(Cl)cc1Cl` gave NR2E3 ag-1 91.1*, NR2E3 ag conf 96.9* and VP16 counter 79.2*.
`COc1ccc(CNS(=O)(=O)c2ccc3c(c2)N(C(C)=O)CC(C)S3)cc1` (stereo not given) gave NR2E3 ag-1 68.2, Rev-erbA mod 4.1, NR2E3 ag-2 6.3, PG9 Ab binder 2.8, rCAG RNA binder -1.4, NR2E3 ag conf 23.1 and VP16 counter 36.5.
`CNc1nc(Nc2ccc(C)cc2C)c2sccc2n1` gave NR2E3 ag-1 48.8, Rev-erbA mod 0.1, PG9 Ab binder 0.1, rCAG RNA binder 2.7, NR2E3 ag conf 42.8 and VP16 counter 35.5.
`O=C(COC(=O)Cn1ccc(=O)[nH]c1=O)Nc1ccc(F)cc1` gave NR2E3 ag-1 7.2, Rev-erbA mod -0.3, PG9 Ab binder 1.4 and rCAG RNA binder 1.5.
For O=C(Nc1ccncc1)c1cc(C2CCCCN2C(=O)CCCc2ccccc2)on1 (stereo not given) the results were NR2E3 ag-1 16.0, Rev-erbA mod -3.7, PG9 Ab binder -1.5 and rCAG RNA binder 1.9.
`C[C@H](CO)N1C[C@H](C)[C@@H](CN(C)C(=O)C2CC2)OCc2cn(nn2)CCCC1=O` gave Rev-erbA mod 0.3, PG9 Ab binder 0.8 and rCAG RNA binder 0.0.
Screening O=C(O)c1oc2ccccc2c1CSc1ccccn1 returned NR2E3 ag-1 0.4, Rev-erbA mod -6.4, NR2E3 ag-2 3.9, PG9 Ab binder 0.0 and rCAG RNA binder 4.4.
